Measured values of several laboratories.
Lines come from different studies, so protocols differ.
PIK3CG: Phosphatidylinositol 4,5-bisphosphate 3-kinase catalytic subunit gamma isoform (PIK3CG, Homo sapiens, UniProt P48736)
Inositol-tetrakisphosphate 1-kinase: Inositol-tetrakisphosphate 1-kinase (Homo sapiens, UniProt Q13572)
PTGS2: Prostaglandin G/H synthase 2 (PTGS2, Homo sapiens, UniProt P35354)

| SMILES | target | assay | setting | IC50 [nM] |
| --- | --- | --- | --- | --- |
| CC(C)c1cccc(C(C)C)c1N=C1C(=O)N(Cc2ccccc2)c2ccccc21 | PIK3CG | enzyme activity, inhibitor, ADP detection | – | 1.68 |
| CN(C)C(=O)c1cc2cnc(Nc3cncc(-c4ccc5c(=O)cc(N6CCOCC6)oc5c4)c3)nc2n1C1CCCC1 | PIK3CG | enzyme activity, inhibitor, radiometric | – | 1200 |
| COc1cc(N=C2C(=O)N(Cc3ccccc3)c3ccccc32)cc(OC)c1 | PIK3CG | enzyme activity, inhibitor, ADP detection | – | 1.94 |
| Nc1ncnc2c1ncn2[C@@H]1O[C@H](CO)[C@@H](O)[C@@H]1F | Inositol-tetrakisphosphate 1-kinase | enzyme activity, inhibitor, ADP detection | – | 3700 |
| CC(C)N(CCC(=O)c1ccc2ccccc2c1)Cc1ccccc1 | Retinal dehydrogenase 2 (ALDH1A2, Homo sapiens, UniProt O94788) | enzyme activity, inhibitor, fluorescence | 15 min, pH 7.5 | < 10000 |
| Nc1ncnc2c1ncn2C1CCCO1 (centres unmarked) | Inositol-tetrakisphosphate 1-kinase | enzyme activity, inhibitor | – | 1000 |
| NS(=O)(=O)c1ccc(-n2nc(C(=O)NN3C(=O)CCC3=O)cc2-c2ccccc2)cc1 | PTGS2 | enzyme activity, inhibitor | – | 3630 |
| CCc1ccc(N=C2C(=O)Nc3ccccc32)cc1 | PIK3CG | enzyme activity, inhibitor, ADP detection | – | 93.4 |
| Nc1ncnc2c1ncn2C1CCCC1 | Inositol-tetrakisphosphate 1-kinase | enzyme activity, inhibitor | – | 26 |
| Cc1cccc(N=C2C(=O)N(Cc3cccc(Cl)c3)c3ccccc32)c1 | PIK3CG | enzyme activity, inhibitor, ADP detection | – | 0.96 |
| C=CC(=O)N1CCN(c2nc(=O)n(-c3c(C)ccnc3C(C)C)c3nc(-c4c(O)cccc4F)c(F)cc23)[C@@H](C)C1 | GTPase NRas (NRAS, Homo sapiens, UniProt P01111, C181S/C186S/G12C) | enzyme activity, inhibitor | – | 57.2 |
| CN(C)C(=O)c1cc2cnc(Nc3ccc(-c4cccc5c(=O)cc(N6CCOCC6)oc45)c(F)c3)nc2n1C1CCCC1 | PIK3CG | enzyme activity, inhibitor, radiometric | – | > 10000 |
| c1ccc(COc2[nH]cnc3ncnc2-3)cc1 | Inositol-tetrakisphosphate 1-kinase | enzyme activity, inhibitor | – | 5300 |
| COc1ccc(-c2cc(=O)c3cccc(Nc4ncc5cc(C(=O)N(C)C)n(C6CCCC6)c5n4)c3o2)cc1 | PIK3CG | enzyme activity, inhibitor, radiometric | – | > 10000 |
| O=C1C(=Nc2ccccc2I)c2ccccc2N1Cc1cccc(Cl)c1 | PIK3CG | enzyme activity, inhibitor, ADP detection | – | 4.07 |
| O=C(CCNC(=O)CNC(=O)CC(c1ccccc1)(c1ccccc1)c1ccccc1)NC[C@@H]1CCCN(Cc2ccc(F)nc2)C1 | Muscarinic acetylcholine receptor M3 (CHRM3, Homo sapiens, UniProt P20309) | ligand displacement, radioligand | cell membranes | 8200 |
| CN(C)C(=O)c1cc2cnc(Nc3ccc4c(=O)cc(N5CCOCC5)oc4c3)nc2n1C1CCCC1 | PIK3CG | enzyme activity, inhibitor, radiometric | – | 461 |
| NS(=O)(=O)c1ccc(-n2nc(C(=O)NN=Cc3ccccc3O)cc2-c2ccccc2)cc1 | PTGS2 | enzyme activity, inhibitor | – | 1550 |
| CN(C)C(=O)c1cc2cnc(Nc3ccc(-c4ccc5c(=O)cc(N6CCOCC6)oc5c4)cc3)nc2n1C1CCCC1 | PIK3CG | enzyme activity, inhibitor, radiometric | – | 3390 |
| O=C1C(=Nc2ccc(Cl)cc2)c2ccccc2N1Cc1ccc([N+](=O)[O-])cc1 | PIK3CG | enzyme activity, inhibitor, ADP detection | – | 1.2 |
| CN(C)C(=O)c1cc2cnc(Nc3ccc(-c4cccc5c(=O)cc(N6CCOCC6)oc45)cn3)nc2n1C1CCCC1 | PIK3CG | enzyme activity, inhibitor, radiometric | – | > 10000 |
| COc1ccc(C=NNC(=O)c2cc(-c3ccccc3)n(-c3ccc(S(N)(=O)=O)cc3)n2)cc1OC | PTGS2 | enzyme activity, inhibitor | – | 4610 |
| O=C(CCc1ccc(Cl)cc1)N1C(=O)C(=Nc2ccc(Cl)cc2Br)c2ccccc21 | PIK3CG | enzyme activity, inhibitor, ADP detection | – | 9.65 |
